Assays:
[1] = test system: refractory head and neck cancer; conditions: intratumoral, three weekly doses at 10–15 mg/cm; cited from earlier work
[2] = IV 1,700 mg/day (MTD), 5 days/month; cited from earlier work
[3] = test system: advanced acute myeloid leukemia or myelodysplastic syndrome; conditions: intravenous; cited from earlier work
dogs = test: 28-day oral toxicity study in dogs; type: in vivo, Beagle Dog; conditions: continuous 28-day schedule
[4] = test system: recurrent high-grade glioma; test: Tumor response and survival, GATOR trial; type: in vivo, human; conditions: oral, 19 participants
How it was run: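 Oral dosing 1,200–6,000 mg/day, days 1–5 every 28 days, in recurrent grade III–IV glioma. OS ran from registration to death from any cause, censored at last known alive. PFS ran from registration to progression, censored if still on treatment or at last progression-free date. Medians by Kaplan–Meier; confidence intervals by Brookmeyer-Crowley method.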

[5] = test system: advanced refractory solid tumors; conditions: intravenous; cited from earlier work
[6] = test system: patients with recurrent high-grade gliomas; conditions: IV; cited from earlier work
[7] = Plasma pharmacokinetics of oral terameprocol, GATOR trial; type: in vivo, human; conditions: for AUC(0-inf): AUCINF
[8] = test system: recurrent high-grade gliomas; conditions: IV; cited from earlier work
[9] = oral 6,000 mg fed, cycle 1 day 4, actual values of 2 patients

## COc1ccc(C[C@@H](C)[C@@H](C)Cc2ccc(OC)c(OC)c2)cc1OC [terameprocol, meso-tetra-O-methyl nordihydroguaiaretic acid]
[1]
  total necrosis of the injection site, patients: 2/3
[2]
  median AUC: 31.3 μg∗h/mL
[3]
  stable disease: five
dogs
  tolerability: well tolerated
[4]
  partial or complete responses: no partial or complete responses
[5]
  dose at which DLT was demonstrated: 3,300 mg/day
  partial response: 1/29
  stable disease: 6/29
[6]
  myelosuppression: nor did terameprocol cause significant myelosuppression
[7]; human, plasma, po, 1200 mg, Cmax, oral 1,200 mg fasted, cycle 1 day 1, mean ± SD
  Cmax: 30 ± 10 ng/mL
[7]; human, plasma, po, 1200 mg, Cmax, oral 1,200 mg fasted, cycle 1 day 4, mean ± SD
  Cmax: 30 ± 30 ng/mL
[7]; human, plasma, po, 1200 mg, T1/2, oral 1,200 mg fasted, cycle 1 day 1, 1 patient
  half-life: 1.9 h
[7]; human, plasma, po, 2400 mg, Cmax, oral 2,400 mg fasted, cycle 1 day 1, mean ± SD
  Cmax: 100 ± 50 ng/mL
[7]; human, plasma, po, 2400 mg, Cmax, oral 2,400 mg fasted, cycle 1 day 4, mean ± SD
  Cmax: 100 ± 60 ng/mL
[7]; human, plasma, po, 2400 mg, T1/2, oral 2,400 mg fasted, cycle 1 day 4, mean ± SD
  half-life: 24.8 ± 6.2 h
[7]; human, plasma, po, 3600 mg, Cmax, oral 3,600 mg fasted, cycle 1 day 1, mean ± SD
  Cmax: 280 ± 190 ng/mL
[7]; human, plasma, po, 3600 mg, Cmax, oral 3,600 mg fasted, cycle 1 day 4, mean ± SD
  Cmax: 250 ± 140 ng/mL
[7]; human, plasma, po, 3600 mg, T1/2, oral 3,600 mg fasted, cycle 1 day 1, mean ± SD
  half-life: 6 ± 0.6 h
[7]; human, plasma, po, 3600 mg, T1/2, oral 3,600 mg fasted, cycle 1 day 4, mean ± SD
  half-life: 6.5 ± 0.8 h
[7]; human, plasma, po, 4800 mg, Cmax, oral 4,800 mg fed, cycle 1 day 4, 1 patient
  Cmax: 230 ng/mL
[7]; human, plasma, po, 4800 mg, T1/2, oral 4,800 mg fed, cycle 1 day 4, 1 patient
  half-life: 10.7 h
[7]; human, plasma, po, 4800 mg, oral 4,800 mg fed, cycle 1 day 4, 1 patient
  Tmax: 5.9 h
[7]; human, plasma, po, 6000 mg, oral 6,000 mg fasted, cycle 1 day 1, 1 patient
  AUC(0-inf): 1900 ng·h/mL
[7]; human, plasma, po, 6000 mg, oral 6,000 mg fed, cycle 1 day 1, mean ± SD
  AUC(0-inf): 2400 ± 1800 ng·h/mL
[7]; human, plasma, po, 6000 mg, Cmax, oral 6,000 mg fasted, cycle 1 day 1, mean ± SD
  Cmax: 200 ± 120 ng/mL
[7]; human, plasma, po, 6000 mg, Cmax, oral 6,000 mg fed, cycle 1 day 1, mean ± SD
  Cmax: 330 ± 310 ng/mL
[7]; human, plasma, po, 6000 mg, Cmax, oral 6,000 mg fed, cycle 1 day 4, mean ± SD
  Cmax: 600 ± 570 ng/mL
[7]; human, plasma, po, 6000 mg, T1/2, oral 6,000 mg fasted, cycle 1 day 4, 1 patient
  half-life: 14.9 h
[7]; human, plasma, po, 6000 mg, T1/2, oral 6,000 mg fed, cycle 1 day 1, mean ± SD
  half-life: 6.6 ± 2.2 h
[7]; human, plasma, po, 6000 mg, oral 6,000 mg fasted, cycle 1 day 1, median (range; n)
  Tmax: 4 h
[7]; human, plasma, po, 6000 mg, oral 6,000 mg fed, cycle 1 day 1, median (range; n)
  Tmax: 4.1 h
[7]; human, plasma, po, 6000 mg, oral 6,000 mg fed, cycle 1 day 4, median (range; n)
  Tmax: 8 h
[7]; oral 1,200 mg fasted, cycle 1 day 4, actual values of 2 patients
  T1/2: 3.1 h
[7]; oral 2,400 mg fasted, cycle 1 day 1, actual values of 2 patients
  AUCINF: 0.7 μg∗h/mL
[7]; oral 6,000 mg fasted, cycle 1 day 1, actual values of 2 patients
  T1/2: 14.9 h
[7]; oral 6,000 mg fasted, cycle 1 day 4, actual values of 2 patients
  Cmax: 150 ng/mL
[7]; [9]
  AUCINF: 4.4 μg∗h/mL
  T1/2: 6.5 h
[8]
  objective responses: no objective responses

Source: publication PMC11293336 (Cell Reports Medicine, 2024)
